Test results reported in ChEMBL document CHEMBL1157965, “Mono-, Bi-, and triphenanthrenes from the tubers of Cremastra appendiculata” (J Nat Prod, 2006).

How the values were obtained:
Type in all cases: functional, cell-based
HCT-8 = experiment: Cytotoxicity against human HCT8 cells after 96 hrs by MTT assay; settings: HCT-8, 96 h
Procedure, shortened: (§1)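 Cells kept in RPMI 1640 with 10% FBS, 100 units/mL penicillin and 100 µg/mL streptomycin at 37 °C, humidified 5% CO2. Seeded at 1200 cells/well; compounds added after 24 h at five concentrations from DMSO stocks (0.1% DMSO final), three wells per concentration.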

Bel-7402 = experiment: Cytotoxicity against human Bel7402 cells after 96 hrs by MTT assay; settings: Bel-7402, 96 h; procedure, shortened: as §1
WISH = experiment: Cytotoxicity against human WISH cells after 96 hrs by MTT assay; procedure, shortened: as §1
A2780 = experiment: Cytotoxicity against human A2780 cells after 96 hrs by MTT assay; settings: A2780, 96 h; procedure, shortened: as §1
BGC-823 = experiment: Cytotoxicity against human BGC823 cells after 96 hrs by MTT assay; settings: BGC-823, 96 h; procedure, shortened: as §1
A549 = experiment: Cytotoxicity against human A549 cells after 96 hrs by MTT assay; settings: A549, 96 h; procedure, shortened: as §1
MCF7 = experiment: Cytotoxicity against human MCF7 cells after 96 hrs by MTT assay; settings: MCF7, 96 h; procedure, shortened: as §1

| SMILES | IC50 (HCT-8) | IC50 (Bel-7402) | IC50 (WISH) | IC50 (A2780) | IC50 (BGC-823) | IC50 (A549) | IC50 (MCF7) |
| --- | --- | --- | --- | --- | --- | --- | --- |
| COc1cc(O)cc2ccc3cc(O)ccc3c12 [FLAVANTHRININ] | > 20.8 µM | > 20.8 µM | > 20.8 µM | > 20.8 µM | > 20.8 µM | > 20.8 µM | > 20.8 µM |
| COc1ccc2c(ccc3cc(O)cc(OC)c32)c1 | > 5 µM | > 5 µM | > 5 µM | > 5 µM | > 5 µM | > 5 µM | > 5 µM |
| COc1ccc2c(ccc3c(-c4c(O)ccc5c4ccc4c(-c6c(O)cc(OC)c7c6ccc6cc(O)ccc67)c(O)cc(OC)c45)c(O)cc(OC)c32)c1 | 8 µM | 8.2 µM | > 15 µM | 8.1 µM | 8.4 µM | 11.6 µM | 8.3 µM |
| COC1=CC(=O)C(O)(CC(C)=O)c2ccc3cc(O)ccc3c21 (stereo not drawn) | > 16 µM | > 16 µM | > 16 µM | > 16 µM | > 16 µM | > 16 µM | > 16 µM |
| CC[C@@]1(O)C(=O)OCc2c1cc1n(c2=O)Cc2cc3c(CN(C)C)c(O)ccc3nc2-1 [TOPOTECAN] | 1.5 µM | 1.2 µM | 1.3 µM | 1.1 µM | 4.4 µM | 3.3 µM | 1.9 µM |
| COC1=CC(=O)C(O)(CC(C)=O)c2ccc3cc(OC)ccc3c21 (stereo not drawn) | > 15.3 µM | > 15.3 µM | > 15.3 µM | > 15.3 µM | > 15.3 µM | > 15.3 µM | > 15.3 µM |
| COc1ccc2c(ccc3c(-c4c(O)cc(OC)c5c4ccc4cc(O)ccc45)c(O)cc(OC)c32)c1 | > 10.2 µM | > 10.2 µM | > 10.2 µM | > 10.2 µM | > 10.2 µM | > 10.2 µM | > 10.2 µM |
| COc1cc(O)c(-c2c(O)cc(OC)c3c2ccc2cc(O)ccc23)c2ccc3cc(O)ccc3c12 [CIRRHOPETALANTHIN] | 11.2 µM | 8.4 µM | > 22.7 µM | 13.2 µM | 10.5 µM | 17.8 µM | 12.5 µM |
| COc1ccc2c(ccc3c(-c4c(O)cc(OC)c5c4ccc4cc(OC)ccc45)c(O)cc(OC)c32)c1 | 10.7 µM | 11.1 µM | 5 µM | 11 µM | 9.5 µM | 11.6 µM | 11.9 µM |
